Source: PubChem BioAssay
Compounds with a hit are over-represented: about 1.9% of the library has one in this group of screens.
Autophagy mod – autophagy modulation, high-content screen | 190,000 compounds, 0.98% hits | calls only at 10 µM (by protocol) | MEF GFP-LC3 puncta imaging; test concentration mostly 10 µM;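 active means percentage of spot-positive cells more than 3 SD above its plate mean, without a fluorescence outlier flag or 80% toxicity; inconclusive means no clear call, values can overlap the other calls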;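 further: spot-positive cell cutoff set from DMSO-treated cells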
bCat nuc transl – modulators of beta-catenin nuclear translocation; HeLa beta-catenin nuclear translocation, immunofluorescence imaging; nuclear translocation activity, % at 5 µM; 190,000 compounds, 0.3% hits;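 active means nuclear translocation activity above 50% at 5 µM, with a well cell count of 50 or more; inconclusive means wells under 50 cells across six images, flagged as toxic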;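 further: per-cell ratio of nuclear to cytoplasmic median beta-catenin stain intensity; plate controls were DMSO negative control for no effect and GSK-3 inhibitor IX positive control for full effect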
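Test system: human HeLa cell line; Doses: 5 µM primary, 0.02–20 µM confirmation; Incubation: 24 h compound exposure, 37°C; Detection: beta-catenin immunofluorescence imaging with DAPI; Read-out: beta-catenin nuclear/cytoplasmic ratio, % activation.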
MT stabilize HCS – microtubule stabilizers in HeLa cells; HeLa tubulin immunostaining HCS, 24 h; share of cells brighter than vehicle mean+2SD; 200,000 compounds, 0.83% hits; AID 2205; % tubulin-high responders, % at 10 µM;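 active means plate Z-score above 3 for both tubulin-high and condensed-nucleus cell shares, with cell loss under 80%, at 10 µM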;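 further: anti alpha tubulin signal scored within the nucleus-defined area of each cell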
Ins promoter up – MIN6 insulin promoter up-regulation | MIN6 insulin promoter-GFP reporter, high-content imaging; active compounds read high | z-score at 5 µM | 190,000 compounds, 0.3% hits;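 active means z-score above 3 at 5 µM with at least 500 cells counted in the well; inconclusive means wells under 500 cells, flagged as cytotoxic or low count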
An asterisk follows results filed as active; i = inactive; ? = inconclusive; nt = no result shown; + = active, no number.

SMILES	Autophagy mod	bCat nuc transl	MT stabilize HCS	Ins promoter up
CCc1ccc(-c2csc3[n+]2CCN3C(C)=O)cc1	i	-5	3	0.7
COCCOC(=O)c1[nH]c2c(c1C)C(=O)CC(c1ccc(N(C)C)cc1)C2 (stereo not drawn)	i	-1	2	0.57
CCOC(=O)C1C(=O)C=C(c2ccc(Br)cc2)CC1c1ccco1 (stereo not drawn)	i	0	6	-0.54
COc1cc([N+](=O)[O-])ccc1-c1ccc(/C=N/NC(N)=O)o1	nt	6	nt	3.3*
CCOc1ccc(-c2cc(C(=O)N3CCN(C)CC3)c3ccccc3n2)cc1	i	nt	2	0.77
COc1ccc(NC(=O)CSC2=C(C#N)C(c3ccco3)C3=C(CCCC3=O)N2)c(OC)c1 (stereo not drawn)	i	nt	2	1.9
COc1cc(/C=C/C(=O)OCC(=O)NC(=O)NC(C)C)cc(S(=O)(=O)N2CCc3ccccc32)c1OC	i	-5	6	-0.98
CC(C)Cc1cc(C(=O)Nc2cc(C(F)(F)F)ccc2Cl)no1	i	1	2	1.3
O=C(N/N=C/c1cccs1)c1cc(-c2ccc3ccccc3c2)n[nH]1	i	0	7	0.37
COc1ccc(OC)c(C2C(C#N)=C(N)Oc3cc(N)ccc32)c1 (stereo not drawn)	i	5	9	1.2
Cc1cnc(C(=O)OCC(=O)NCc2ccc3c(c2)OCO3)cn1	i	-1	2	0.92
Cc1cc(Oc2ccccc2)nc(N)n1	i	2	3	-0.44
O=C(NCCN1CCOCC1)c1ccc2c(c1)N(Cc1ccccc1F)C(=O)c1ccccc1S2	+	-1	1	-0.32
Cc1ccc(C(=O)CC2(O)C(=O)N(C)c3ccccc32)o1 (stereo not drawn)	+	nt	7	1.9
Cc1ccc(C2NC(=O)c3ccccc3N2)s1 (stereo not drawn)	i	94*	43*	-0.79
COCc1ccc(C(=O)N2CCCC(CCC(=O)NCc3ccccc3F)C2)o1 (stereo not drawn)	i	41	24*	0.3
Cc1cc(C(=O)Cn2nc(C(=O)O)c3ccccc3c2=O)c(C)n1CCc1ccc(Cl)cc1	i	-2	3	-1.1
N#CCc1nc(CSc2nc3ccccc3s2)cs1	i	nt	3	4*
O=C(NCCCN1CCOCC1)c1cccc(S(=O)(=O)N2CCc3ccccc3C2)c1	i	-2	63*	0.82
COc1ccc(CN2C(=O)C3C4C=CC(C4)C3C2=O)cc1 (stereo not drawn)	i	2	3	0.62
Cc1ccc(N(C(=O)CNC(=O)c2ccco2)C(C(=O)NC2CCCC2)c2cccnc2)cc1C (stereo not drawn)	i	0	1	-0.24
COc1ccccc1CNC(=O)COC(=O)[C@H](Cc1c[nH]c2ccccc12)NC(=O)c1cccs1	i	2	4	0.36
CCS(=O)(=O)Nc1ccc(C2=NN(C(=S)Nc3ccccc3)C(c3ccco3)C2)cc1 (stereo not drawn)	i	0	22*	-0.92
Oc1cc(NCc2cccnc2)ccc1-c1nc2ccccc2o1	+	2	2	2.5
Cc1ccc(SCc2cn3c(C)cc(C)nc3n2)cc1	nt	0	nt	-0.27
SMILES	Autophagy mod	bCat nuc transl	MT stabilize HCS	Ins promoter up
COC(=O)N/N=C/c1cn(Cc2ccc(F)cc2)c2ccccc12	nt	0	nt	0.32
CC(=O)n1cc(Nc2ccccc2C(=O)O)c2ccccc21	i	-4	2	0.04
COc1ccc(CNC(=O)C(C#N)c2nc3ccccc3nc2N2CCCC2)cc1 (stereo not drawn)	+	2	3	2.2
COC(=O)c1ccc(Cl)c(NS(=O)(=O)c2ccc3c(c2)OCCO3)c1	i	nt	39*	nt
Cc1ccc(C2SCC(=O)N2Cc2cn3ccsc3n2)o1 (stereo not drawn)	+	-1	1	0.08
CO/N=C\CC(=O)Nc1ccc(Cl)c(Cl)c1	i	49	26*	nt
COc1ccccc1N1CCN(c2cc(=O)n(Cc3ccc(F)cc3)c(=O)[nH]2)CC1	nt	1	22*	0.38
CN1CCc2c(sc3nc(SCC(=O)N4CCOCC4)nc(N)c23)C1	+	1	4	0.62
Cc1ccc(CN=C(N)Nc2nc(C)cc(C)n2)cc1	i	42	12*	-1.9
CCCC(=O)N1CCN(c2ccc(NC(=O)c3ccc([N+](=O)[O-])o3)cc2Cl)CC1	+	-2	4	0.26
CCCN(CCC)C(=O)Cn1c(=O)c2sccc2n2c(=S)sc(-c3ccccc3)c12	+	-2	22	-0.11
CCOC(=O)Cc1csc(NC(=O)c2ccc(C)cc2)n1	i	1	2	nt
COc1ccccc1-c1cc(C(=O)Nc2cc(C)nn2-c2ccccc2)no1	i	9	47*	-0.16
CN1C(C(=O)NCc2cccc(C(F)(F)F)c2)CC2Cn3c(nc4cc5ccccc5cc43)C21 (stereo not drawn)	nt	-1	nt	-0.62
COc1ccccc1NC(=O)N(Cc1ccco1)Cc1cc2ccc(C)c(C)c2[nH]c1=O	i	122*	57	-2
Cc1ccc(S(=O)(=O)/N=C(\c2ccc(Cl)cc2)N2CCOCC2)cc1	i	1	2	0.07
COc1cccc(/C=N/n2c(SC)nnc2-c2ccccc2)c1OC	i	-4	6	-1.2
CC(=O)Nc1ccc(N2CCc3c(C)c(C#N)c4nc5ccccc5n4c32)cc1	+	0	4	3.8*
Cc1cc(/C=C2/C(=O)N(C)C(=S)N2C)ccc1N1CCCC1	+	2	1	nt
O=c1c2ccccc2nc(CSc2ncnc3nc[nH]c23)n1-c1cccc(C(F)(F)F)c1	i	0	3	0.19
Clc1cccc(-c2cc3nc4c(c(N5CCNCC5)n3n2)CCCC4)c1	+	4	7	nt
O=C1OCC2=C1C(c1ccc(F)cc1)c1cc3c(cc1N2)OCO3 (stereo not drawn)	i	74*	7	-3.2
Cc1nc(SCC(C)C)[nH]c(=O)c1Cc1ccccc1	+	-3	2	0.75
COC(=O)c1sc2ccccc2c1-n1cccc1C(=O)C(=O)Nc1ccc(Cl)cc1	i	nt	40*	nt
CC(=O)Nc1cccc(/C(C)=N\NC(=O)c2ccc(Cn3nc([N+](=O)[O-])c(Cl)c3C)o2)c1	i	1	4	nt
SMILES	Autophagy mod	bCat nuc transl	MT stabilize HCS	Ins promoter up
CC1=CC2=NC(=O)/C(=C\c3ccc(-c4ccc(Cl)cc4)o3)C(=N)N2O1	+	3	5	-0.03
Cc1ccc(C(=O)NCCCn2ccnc2)cc1[N+](=O)[O-]	i	-1	2	5.5*
CCOC(=O)C1CCCN(S(=O)(=O)c2ccc(OC)c3ccccc23)C1 (stereo not drawn)	i	nt	11*	0.41
COc1ccc(NS(=O)(=O)c2cc(OC)ccc2NC(=O)c2cc(C)oc2C)cc1	i	3	38*	nt
CCN(CC)c1ccc(/C=C2\CCC(/C=N/NC(=O)c3ccc(=O)n(C)c3)=C2N2CCOCC2)cc1	+	-1	7	2.3
O=C1/C(=C/c2cccnc2)CCc2c1[nH]c1ccccc21	i	0	4	0.08
COc1cc2c(cc1OC)C(c1cccs1)N(C(=O)C(C)C)CC2 (stereo not drawn)	i	-1	6	0.51
CCN1CCCC1CNC(=O)c1ccc(Sc2ccccc2Cl)c([N+](=O)[O-])c1 (stereo not drawn)	i	0	3	nt
